The subject of data set [1] is TRPC4:C4. The settings on record: read-out: TRPC4:C4 IC50; cited from earlier work.
For the next data set, the system named is TRPC5:C5. The settings on record: read-out: TRPC5:C5 IC50; cited from earlier work.
A further data set concerns the target T1, TRPC5-SYFP2 (Homo sapiens, UniProt Q9UL62).
T1 sequence (Q9UL62 1-973): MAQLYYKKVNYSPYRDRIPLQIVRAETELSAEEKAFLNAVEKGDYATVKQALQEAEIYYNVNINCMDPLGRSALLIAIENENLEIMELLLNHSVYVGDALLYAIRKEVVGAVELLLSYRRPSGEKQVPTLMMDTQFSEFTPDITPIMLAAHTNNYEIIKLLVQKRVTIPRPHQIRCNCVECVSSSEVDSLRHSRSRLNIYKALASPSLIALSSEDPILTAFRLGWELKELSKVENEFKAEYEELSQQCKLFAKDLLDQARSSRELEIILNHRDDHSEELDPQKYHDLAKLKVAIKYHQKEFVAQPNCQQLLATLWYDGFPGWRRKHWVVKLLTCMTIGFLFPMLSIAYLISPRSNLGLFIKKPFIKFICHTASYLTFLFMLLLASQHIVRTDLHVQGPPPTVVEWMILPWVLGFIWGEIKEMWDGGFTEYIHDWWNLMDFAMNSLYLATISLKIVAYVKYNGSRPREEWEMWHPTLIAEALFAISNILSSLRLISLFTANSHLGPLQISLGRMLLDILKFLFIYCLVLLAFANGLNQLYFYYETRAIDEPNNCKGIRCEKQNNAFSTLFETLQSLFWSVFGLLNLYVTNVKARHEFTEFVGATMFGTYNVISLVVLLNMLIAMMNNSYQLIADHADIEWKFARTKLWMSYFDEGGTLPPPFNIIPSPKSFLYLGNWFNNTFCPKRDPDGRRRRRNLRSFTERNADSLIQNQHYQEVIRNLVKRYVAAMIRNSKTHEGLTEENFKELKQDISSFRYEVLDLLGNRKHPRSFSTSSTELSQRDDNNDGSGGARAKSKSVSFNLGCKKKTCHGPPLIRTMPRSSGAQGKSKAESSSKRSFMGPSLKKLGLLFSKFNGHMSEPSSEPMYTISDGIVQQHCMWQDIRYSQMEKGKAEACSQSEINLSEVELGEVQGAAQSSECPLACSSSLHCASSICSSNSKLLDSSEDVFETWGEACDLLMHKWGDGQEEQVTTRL
Kind of data set: Competition photoaffinity labelling. It counts as binding. The settings on record: Pico145 10 μM pre-treatment; 300 nM Pico145-DAAlk 5. The essentials: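 Tetracycline-induced (1 μg ml−1, 24 h) cells in SBS pre-treated 30 min at 37 °C with test compound or DMSO, then 30 min at 37 °C with 300 nM diazirine-alkyne probe plus competitor. Streptavidin-HRP/anti-GFP blots; biotin/GFP densitometry versus probe-only control; n = 3; one-way ANOVA, Dunnett.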

The target of data set [2] is T2, TRPC4:C4 (Homo sapiens, UniProt Q9UBN4).
T2 sequence (Q9UBN4 1-893 isoform Q9UBN4-2): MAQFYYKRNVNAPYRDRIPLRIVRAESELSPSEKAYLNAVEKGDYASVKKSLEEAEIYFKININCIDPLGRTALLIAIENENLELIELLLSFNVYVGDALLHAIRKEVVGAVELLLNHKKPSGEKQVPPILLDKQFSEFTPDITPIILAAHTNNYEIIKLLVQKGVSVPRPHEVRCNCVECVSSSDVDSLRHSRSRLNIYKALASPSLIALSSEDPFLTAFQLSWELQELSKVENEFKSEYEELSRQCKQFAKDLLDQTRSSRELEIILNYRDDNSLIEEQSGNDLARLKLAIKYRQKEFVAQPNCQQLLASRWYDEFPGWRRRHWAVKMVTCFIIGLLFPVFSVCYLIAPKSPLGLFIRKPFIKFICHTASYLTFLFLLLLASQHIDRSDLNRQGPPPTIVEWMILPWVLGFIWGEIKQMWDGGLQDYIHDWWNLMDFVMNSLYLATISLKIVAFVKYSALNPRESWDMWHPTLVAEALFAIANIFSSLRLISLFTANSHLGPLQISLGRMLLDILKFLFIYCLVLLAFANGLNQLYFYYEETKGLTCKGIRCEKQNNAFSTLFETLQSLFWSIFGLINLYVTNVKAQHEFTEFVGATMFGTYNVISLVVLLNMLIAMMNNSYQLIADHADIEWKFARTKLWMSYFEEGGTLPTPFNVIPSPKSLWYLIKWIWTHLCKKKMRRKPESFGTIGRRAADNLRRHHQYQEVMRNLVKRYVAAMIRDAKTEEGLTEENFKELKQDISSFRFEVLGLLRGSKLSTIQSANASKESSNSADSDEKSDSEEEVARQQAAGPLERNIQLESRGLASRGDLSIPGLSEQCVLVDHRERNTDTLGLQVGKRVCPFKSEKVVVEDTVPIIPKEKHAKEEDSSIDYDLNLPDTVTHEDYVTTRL
The settings on record: read-out: TRPC4:C4 IC50; 10 nM EA was used as activator; cited from earlier work.

The next data set has as its target TRPC4-C1 (Homo sapiens, UniProt P48995+Q9UBN4). The settings on record: read-out: TRPC4-C1 IC50; 10 nM EA was used as activator; cited from earlier work.
For data set [3] the following is noted: cited from earlier work.

Entries after “also recorded” stand apart in the source; their conditions may differ.

Sequence of TRPC4-C1 (P48995 whole entry, one chain of several): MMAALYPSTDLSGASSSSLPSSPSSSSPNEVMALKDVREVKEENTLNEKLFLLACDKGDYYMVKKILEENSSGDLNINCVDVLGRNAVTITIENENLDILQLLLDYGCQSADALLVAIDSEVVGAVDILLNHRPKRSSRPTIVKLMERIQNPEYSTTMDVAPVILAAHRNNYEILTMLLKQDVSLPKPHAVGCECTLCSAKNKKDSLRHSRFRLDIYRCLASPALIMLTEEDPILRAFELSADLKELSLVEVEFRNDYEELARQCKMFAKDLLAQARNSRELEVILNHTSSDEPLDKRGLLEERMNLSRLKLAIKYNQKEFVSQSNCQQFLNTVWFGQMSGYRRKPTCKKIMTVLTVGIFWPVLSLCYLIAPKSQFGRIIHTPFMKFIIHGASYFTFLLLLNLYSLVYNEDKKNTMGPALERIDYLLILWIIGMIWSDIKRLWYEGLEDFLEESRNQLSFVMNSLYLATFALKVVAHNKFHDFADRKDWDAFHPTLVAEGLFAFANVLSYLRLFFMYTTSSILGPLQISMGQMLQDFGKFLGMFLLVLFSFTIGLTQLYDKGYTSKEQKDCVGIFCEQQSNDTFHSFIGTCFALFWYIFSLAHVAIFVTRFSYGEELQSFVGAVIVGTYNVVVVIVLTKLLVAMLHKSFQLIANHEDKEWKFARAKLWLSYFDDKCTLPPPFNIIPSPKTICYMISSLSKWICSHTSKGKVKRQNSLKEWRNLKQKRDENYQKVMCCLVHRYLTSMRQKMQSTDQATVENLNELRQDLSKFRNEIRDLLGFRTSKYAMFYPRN

With `O=C1CN(c2cn[nH]c(=O)c2Cl)CCN1Cc1ccccc1C(F)(F)F` [GFB-8438], the IC50 in the data set with TRPC4:C4 [1] is 290 nM; in the data set on TRPC5:C5, 180 to 280 nM.

As to `Cn1c(=O)n(CCCO)c(=O)c2c1nc(Oc1cccc(OC(F)(F)F)c1)n2Cc1ccc(Cl)cc1` [Pico145 1], at TRPC5-SYFP2, the “Effect on TRPC5 photoaffinity labelling with Pico145-DAAlk 5” value is given as “inhibition of TRPC5 labelling; also recorded: inhibits photoaffinity labelling”. The IC50 on TRPC4:C4 [2] was 0.35 nM; at TRPC4-C1 it was 0.03 nM. Also, the Oral bioavailability result in data set [3] is reported as “orally bioavailable”.

For orientation: IC50 means the concentration at which inhibition is half-maximal.

The values above are taken from publication PMC10655067 (RSC Chemical Biology, 2020).
